Assay results pooled from the literature.
Each line is one published result; the experiments were not run side by side.
Target: Homeodomain-interacting protein kinase 3 (HIPK3, Homo sapiens, UniProt Q9H422)
Observed: enzyme activity
Mode: inhibitor

SMILES	method	tested at	remaining activity
O=C(O)c1ccc2c(c1)nc(NCCc1ccccc1)c1ccncc12	radiometric	1 µM	8%
CCCOc1ccc(OC)c(F)c1C(=O)c1ccc(C(=O)N[C@@H]2CNC[C@H]2NC(=O)c2ccc3[nH]ncc3c2)cc1	–	10 µM	97%
CCN(CC)c1ccc(C2=NNC(=O)CC2C)cc1[N+](=O)[O-] (stereo not shown)	–	10 µM	40%
Cc1ccc(C(=O)Nc2ccc(CN3CCN(C)CC3)c(C(F)(F)F)c2)cc1C#Cc1cnc2cccnn12	–	23.5 nM	93%
O=C(O)c1ccc2c(c1)nc(Nc1ccc(F)c(Cl)c1)c1ccncc12	radiometric	1 µM	5%
Cc1cnc(NC2CCOCC2)nc1-n1cnc(C(=O)NC(CN)c2cc(F)cc(Cl)c2)c1 (stereo not shown)	radiometric	1 µM	94%
O=C(O)c1ccc2c(c1)nc(NCCc1cccc(Cl)c1)c1ncncc12	radiometric	1 µM	38%
Oc1cccc(-c2nc(N3CCOCC3)c3oc4ncccc4c3n2)c1	–	10 µM	82%
CC(C)(C)c1nc2c(s1)c1nc(N)ncc1c1ccc(NS(=O)(=O)c3c(F)cccc3F)c(F)c12	radiometric	1 µM	96%
O=C(O)c1ccc2c(c1)nc(NCc1ccccc1)c1ncncc12	radiometric	1 µM	52%
COc1cc(Cl)c(C(=O)N[C@@H](CN[C@H]2CC[C@@H](N)CC2)Cc2ccc(C#N)cc2)cc1-c1ccc(CN[C@H](C)c2ccc(C)cc2)o1	–	1 µM	96%
CC(C)(O)[C@H]1CC[C@H](Nc2ccc3ncc(-c4cccc(C(F)(F)F)c4)n3n2)CC1	–	1 µM	78.4%
COc1cc(Nc2cnc(C#N)c(O[C@H](C)CN(C)C)n2)ncc1-c1cnn(C)c1	radiometric	1 µM	96%
O=C(Nc1cnn(-c2csc(C(=O)NC3COC3)c2)c1)Nc1ccccc1Cl	–	5 µM	97.6%
CC(C)(C)c1nc(-c2cccc(NS(=O)(=O)c3c(F)cccc3F)c2F)c(-c2ccnc(N)n2)s1	radiometric	1 µM	99%
O=C(O)c1ccc2c(c1)nc(Nc1ccc(F)c(Cl)c1)c1ncncc12	radiometric	1 µM	12%
FC(F)c1nc2ccccc2n1-c1nc(N2CCOCC2)nc(N2CCOCC2)n1	–	10 µM	98%
Cc1sc(C(=O)NC2COC2)cc1-n1cc(NC(=O)Nc2c(F)cccc2Cl)cn1	–	10 µM	88.5%
O=C(O)c1ccc2c(c1)nc(Nc1ccc3ccccc3c1)c1ccncc12	radiometric	1 µM	7%
